Source: publication PMC3677216 (Bioorganic & medicinal chemistry letters, 2013)

Columns and labels:
HeLa cells = assay: Cytotoxicity; format: cell-based
NCI-60 cell panel = assay: NCI-60 cell panel, Sulforhodamine B assay; format: cell-based; details: NCI-60 panel
Procedure, shortened: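 NCI-60 panel screen. Viability read by Sulforhodamine B staining of total protein, a measure of cell number rather than metabolic activity. Values are GI50, defined from the change in cell counts relative to the starting number of cells. Some panel lines were not tested.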

MA9.3 AML cell line = assay: Cytotoxicity in MA9.3 AML cells; format: cell-based, human; details: for therapeutic index: between MA9.3 AML cell line and non-cancerous human CD34+ blood stem/progenitor cells
[1] = system: human CD34+ blood stem/progenitor cells; assay: Cytotoxicity in normal CD34+ blood stem/progenitor cells; format: cell-based

Compound: CC(C)N(CCOc1ccc(O)cc1)c1ccccc1 [Compound 4]
- decrease in potency relative to compound 2 (HeLa cells): 3 fold

Compound: Oc1ccc(OCCN(CCOc2ccc(O)cc2)c2ccccc2)cc1 [Compound 5]
- range of distribution of GI50 values (NCI-60 cell panel): 55 fold
- potency relative to compound 3 (HeLa cells): potency doubled

Compound: CN(CCCOc1ccc(O)cc1)c1ccccc1 [Compound 7]
- range of distribution of GI50 values (NCI-60 cell panel): 53 fold

Compound: CN(C(=O)COc1ccc(O)cc1)c1ccccc1 [Compound 11]
- potency / anticancer cell activity (in words) (HeLa cells): anticancer cell activity was eliminated

Compound: CCOc1ccc(O)cc1 [Compound 12]
- potency / anticancer cell activity (in words) (HeLa cells): no potency

Compound: CN(CCCOc1ccccc1)c1ccccc1 [Compound 13]
- potency / anticancer cell activity (in words) (HeLa cells): complete loss of potency

Compound: CN(CCCBr)c1ccccc1 [Compound 14]
- potency / anticancer cell activity (in words) (HeLa cells): loss of potency

Compound: N.N.[Cl][Pt][Cl] [cisplatin]
- IC50 (MA9.3 AML cell line; MA9.3 AML cells): 14 ± 0.7 µM
- therapeutic index (MA9.3 AML cell line): 1.0 ± 0.2
- IC50 [1]: 15 ± 2 µM

Compound: COc1cccc2c1C(=O)c1c(O)c3c(c(O)c1C2=O)C[C@@](O)(C(=O)CO)C[C@@H]3O[C@H]1C[C@H](N)[C@H](O)[C@H](C)O1 [doxorubicin]
- therapeutic index (MA9.3 AML cell line): 0.9 ± 0.2
